Data published in ChEMBL document CHEMBL1139611, “Structure-activity relationships of novel endomorphin-2 analogues with N-O turns induced by alpha-aminoxy acids” (Bioorg Med Chem Lett, 2005).

Key:
[1] = molecular target: Opioid receptors; mu & delta (Rattus norvegicus) (UniProt P33533+P33535); experiment: Selectivity ratio of Opioid receptor delta 1 to Opioid receptor mu 1; type: protein assay
Mu-type opioid receptor [2] = molecular target: T1, Mu-type opioid receptor (Rattus norvegicus, UniProt P33535); experiment: Inhibition of [3H]DAMGO binding to Opioid receptor mu 1 of rat brain membrane
How it was run: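 Rat brain synaptosomal P2 membranes from Wistar rats in 50 mM Tris-HCl, pH 7.4. […] Nonspecific binding was defined with naloxone. Ki was derived by Cheng-Prusoff. Values are means of at least three experiments.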

[3] = molecular target: Delta-type opioid receptor (Rattus norvegicus, UniProt P33533); experiment: Inhibition of [3H]DPDPE binding to Opioid receptor delta 1 of rat brain membrane
How it was run: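 Competition binding on Wistar rat brain synaptosomal P2 membranes in 50 mM Tris–HCl, pH 7.4. […] Delta sites were labelled with [3H]DPDPE (1 nM, Kd 2.75 nM) for 3 h at 25 °C. Nonspecific binding was taken with naloxone. Ki was derived by Cheng–Prusoff; values are means of ≥3 experiments.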

[4] = molecular target: Delta-type opioid receptor (Rattus norvegicus) (UniProt P33533); experiment: Percent decrease of maximum binding towards Opioid receptor delta 1 in rat brain membrane using [3H]DPDPE at 10 uM concentration; type: cell membranes; design: scale not given: the % may be the effect or the level left
[5] = molecular target: Mu-type opioid receptor (Rattus norvegicus) (UniProt P33535); experiment: Percent inhibition of [3H]-DAMGO binding to Opioid receptor mu 1 of rat brain membrane at 10 uM; design: scale not given: the % may be the effect or the level left
Mu-type opioid receptor [6] = molecular target: T1, Mu-type opioid receptor; experiment: Inhibition of [3H]DAMGO binding to Opioid receptor mu 1 of rat brain membrane; na= No activity.
[7] = molecular target: Delta-type opioid receptor (Rattus norvegicus) (UniProt P33533); experiment: Percent inhibition of [3H]DPDPE binding to Opioid receptor delta 1 of rat brain membrane at 10 uM; design: scale not given: the % may be the effect or the level left

Chain of Opioid receptors; mu & delta (Rattus norvegicus) (P33533 whole entry, looked up): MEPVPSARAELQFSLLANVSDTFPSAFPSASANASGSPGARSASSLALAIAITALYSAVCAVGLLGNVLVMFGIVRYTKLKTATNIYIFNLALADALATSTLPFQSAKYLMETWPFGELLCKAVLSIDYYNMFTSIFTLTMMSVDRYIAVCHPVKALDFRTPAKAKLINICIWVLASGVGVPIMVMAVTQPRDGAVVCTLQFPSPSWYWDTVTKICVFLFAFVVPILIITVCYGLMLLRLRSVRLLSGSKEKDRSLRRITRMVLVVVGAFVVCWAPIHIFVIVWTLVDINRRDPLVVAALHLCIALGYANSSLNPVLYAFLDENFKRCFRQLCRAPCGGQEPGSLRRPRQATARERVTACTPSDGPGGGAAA
Chain of Opioid receptors; mu & delta (Rattus norvegicus) (P33535 whole entry, looked up): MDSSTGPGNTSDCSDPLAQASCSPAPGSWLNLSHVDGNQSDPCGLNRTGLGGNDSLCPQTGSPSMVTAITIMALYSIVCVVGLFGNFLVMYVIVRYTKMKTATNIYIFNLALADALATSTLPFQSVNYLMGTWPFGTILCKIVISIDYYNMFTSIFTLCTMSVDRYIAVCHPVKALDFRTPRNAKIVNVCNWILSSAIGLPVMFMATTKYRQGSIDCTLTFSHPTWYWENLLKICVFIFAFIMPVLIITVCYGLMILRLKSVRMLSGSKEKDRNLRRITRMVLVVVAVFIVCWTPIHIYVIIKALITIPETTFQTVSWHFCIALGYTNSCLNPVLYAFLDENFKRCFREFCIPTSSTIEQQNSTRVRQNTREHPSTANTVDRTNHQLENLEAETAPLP
Chain of Delta-type opioid receptor (P33533 whole entry): as the sequence (P33533 whole entry, looked up) above
Chain of Delta-type opioid receptor (Rattus norvegicus) (P33533 whole entry): as the sequence (P33533 whole entry, looked up) above
T1 sequence (P33535 whole entry): as the sequence (P33535 whole entry, looked up) above
Chain of Mu-type opioid receptor (Rattus norvegicus) (P33535 whole entry): as the sequence (P33535 whole entry, looked up) above

Row | SMILES | Selectivity [1] | Ki (Mu-type opioid receptor [2]) | Ki [3] | Activity [4] | Activity [5] | Ki (Mu-type opioid receptor [6]) | Activity [7]
1 | NC(=O)[C@H](Cc1ccccc1)NC(=O)[C@H](Cc1ccccc1)O/N=C/[C@@H]1CCCN1C(=O)[C@@H](N)Cc1ccc(O)cc1 | 4.1 | 408 µM | 19.8 µM | – | – | – | –
2 | NC(=O)[C@H](Cc1ccccc1)NC(=O)[C@@H](Cc1ccccc1)O/N=C/[C@@H]1CCCN1C(=O)[C@@H](N)Cc1ccc(O)cc1 | 9 | 4.04 µM | 37.1 µM | – | – | – | –
3 | NC(=O)[C@H](Cc1ccccc1)NC(=O)[C@H](Cc1ccccc1)NC(=O)[C@@H]1CCN(C(=O)[C@@H](N)Cc2ccc(O)cc2)C1 | 1020 | 0.00823 µM | 8.36 µM | – | – | – | –
4 | NC(=O)[C@H](Cc1ccccc1)NC(=O)[C@H](Cc1ccccc1)NC(=O)[C@@H](Cc1ccccc1)NO[C@@H](N)Cc1ccc(O)cc1 | – | > 10 µM | > 10 µM | 18% | 22% | – | –
5 | NC(=O)[C@H](Cc1ccccc1)NC(=O)[C@H](Cc1ccccc1)NC(=O)[C@H](Cc1ccccc1)NO[C@@H](N)Cc1ccc(O)cc1 | – | – | > 10 µM | 30% | – | Not Active | –
6 | NC(=O)[C@H](Cc1ccccc1)NC(=O)[C@H](Cc1ccccc1)NO[C@@H]1CCCN1C(=O)[C@@H](N)Cc1ccc(O)cc1 | > 23 | 0.434 µM | > 10 µM | – | – | – | 15%
7 | NC(=O)[C@H](Cc1ccccc1)NC(=O)[C@@H](Cc1ccccc1)NO[C@@H]1CCCN1C(=O)[C@@H](N)Cc1ccc(O)cc1 | > 17 | 0.6 µM | > 10 µM | – | – | – | 30%
